Data on 6 compounds can be found in ChEMBL document CHEMBL3244330, “Structure--activity relationships of n-substituted dopamine and 2-amino-6,7-dihydroxy-1,2,3,4-tetrahydronaphthalene analogues: behavioral effects in lesioned and reserpinized mice” (J Med Chem, 1979).

Data set [1] relates to Mus musculus. Description: Postural effect on caudectomized Swiss albino mouse assessed as latency to onset time of asymmetric postural effect at 59.8 mg/kg, ip. In kind it is functional. The note with it: route intraperitoneal. An outline of the steps:
(§1)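 Male Swiss albino Hale-Stoner mice with a right caudectomy made by suction. A lesion was accepted if the mouse responded to apomorphine 4 weeks after surgery. Compounds were dissolved in 0.9% saline and injected ip at random into groups of six, with a maximum dose of 0.348 mmol/kg. 18 mice were used per compound, and mice were retested after 5–6 day intervals. Onset and duration of the asymmetric posture are reported as mean ± SE from six animals.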

Data set [2] relates to Mus musculus. Description: Reversal of reserpine-induced catalepsy in ip dosed Swiss albino (CD1) mouse. In kind it is functional. The procedure, abridged:
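Male Swiss albino CD1 mice, 5 weeks old, got reserpine 5 mg/kg ip, then α-MTM 250 mg/kg ip 17 h later, then the test drug ip 4 h after that. Catalepsy was scored by the rubber-stopper test (time to step off the stopper). At least four doses were used, with ≥8 mice per dose. ED50 was taken from a log-probit plot of percent responders against dose.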

The subject of data set [3] is Mus musculus. Description: Postural effect on caudectomized Swiss albino mouse assessed as latency to onset time of asymmetric postural effect at 29.9 mg/kg, ip. The note with it: route intraperitoneal. The class given is functional. The procedure, abridged: as §1
In data set [4] the test system is Mus musculus. Description: Postural effect on caudectomized Swiss albino mouse assessed as time duration of asymmetric posture at 29.9 mg/kg, ip. In kind it is functional. The note with it: route intraperitoneal. The procedure, abridged: as §1
The subject of data set [5] is Mus musculus. Description: Postural effect on caudectomized Swiss albino mouse assessed as time duration of asymmetric posture at 59.8 mg/kg, ip. The class given is functional. The note with it: route intraperitoneal. An outline of the steps: (§2)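 Male Swiss albino Hale-Stoner mice given a right caudectomy by suction. The lesion counted as successful if the mice reacted to apomorphine 4 weeks later. Drug was given ip in 0.9% saline, up to 0.348 mmol/kg, to randomised groups of six, with 5-6 days before reuse. Onset and duration of asymmetric posture are reported as mean ± SE from six animals.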

Data set [6] has as its system Mus musculus. Description: Postural effect on caudectomized Swiss albino mouse assessed as latency to onset time of asymmetric postural effect at 47.6 mg/kg, ip. In kind it is functional. The note with it: route intraperitoneal. An outline of the steps:
as §1

Data set [7] deals with Mus musculus. The data set can be described thus: Postural effect on caudectomized Swiss albino mouse assessed as latency to onset time of asymmetric postural effect at 71.5 mg/kg, ip. The class given is functional. The note with it: route intraperitoneal. An outline of the steps:
as §1

The subject of data set [8] is Mus musculus. Description: Postural effect on caudectomized Swiss albino mouse assessed as latency to onset time of asymmetric postural effect at 23.8 mg/kg, ip. In kind it is functional. The note with it: route intraperitoneal. The procedure, abridged:
as §1

The test system of data set [9] is Mus musculus. The data set can be described thus: Postural effect on caudectomized Swiss albino mouse assessed as time duration of asymmetric posture at 47.6 mg/kg, ip. The class given is functional. The note with it: route intraperitoneal. The procedure, abridged:
as §1

For data set [10], the system named is Mus musculus. The data set can be described thus: Postural effect on caudectomized Swiss albino mouse assessed as time duration of asymmetric posture at 23.8 mg/kg, ip. The class given is functional. The note with it: route intraperitoneal. An outline of the steps:
as §1

The test system of data set [11] is Mus musculus. Description: Postural effect on caudectomized Swiss albino mouse assessed as time duration of asymmetric posture at 71.5 mg/kg, ip. In kind it is functional. The note with it: route intraperitoneal. An outline of the steps: as §2
In data set [12] the test system is Mus musculus. The data set can be described thus: Postural effect on caudectomized Swiss albino mouse assessed as latency to onset time of asymmetric postural effect at 58.4 mg/kg, ip. The note with it: route intraperitoneal. The class given is functional. An outline of the steps:
(§3)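 Male Swiss albino Hale-Stoner mice with right caudectomy by suction, used if responsive to apomorphine 4 weeks post-lesion. Compound in 0.9% saline given ip, maximum 0.348 mmol/kg. 18 mice per compound in random groups of six, retested after 5–6 day intervals. Onset latency and duration of asymmetric posture recorded; mean ± SE from six animals.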

The test system of data set [13] is Mus musculus. The data set can be described thus: Postural effect on caudectomized Swiss albino mouse assessed as time duration of asymmetric posture at 58.4 mg/kg, ip. In kind it is functional. The note with it: route intraperitoneal. The procedure, abridged: as §3
For data set [14], the system named is Mus musculus. Description: Postural effect on caudectomized Swiss albino mouse assessed as latency to onset time of asymmetric postural effect at 29.2 mg/kg, ip. In kind it is functional. The note with it: route intraperitoneal. An outline of the steps: as §3
Data set [15] has as its system Mus musculus. The data set can be described thus: Postural effect on caudectomized Swiss albino mouse assessed as time duration of asymmetric posture at 29.2 mg/kg, ip. In kind it is functional. The note with it: route intraperitoneal. The procedure, abridged: as §3
In data set [16] the test system is Mus musculus. Description: Toxicity in caudectomized Swiss albino mouse at 44.6 mg/kg, ip. The class given is organism-based. Also on record: dose 44.6 mg/kg, route intraperitoneal. The note with it: in vivo.
Data set [17] has as its system Mus musculus. The data set can be described thus: Postural effect on caudectomized Swiss albino mouse assessed as latency to onset time of asymmetric postural effect at 29.8 mg/kg, ip. The note with it: route intraperitoneal. The class given is functional. An outline of the steps:
as §1

In data set [18] the test system is Mus musculus. The data set can be described thus: Postural effect on caudectomized Swiss albino mouse assessed as time duration of asymmetric posture at 29.8 mg/kg, ip. In kind it is functional. The note with it: route intraperitoneal. The procedure, abridged:
as §1

Data set [19] has as its system Mus musculus. The data set can be described thus: Postural effect on caudectomized Swiss albino mouse assessed as latency to onset time of asymmetric postural effect at 27.3 mg/kg, ip. The class given is functional. The note with it: route intraperitoneal. An outline of the steps: as §1
Data set [20] deals with Mus musculus. Description: Postural effect on caudectomized Swiss albino mouse assessed as time duration of asymmetric posture at 41 mg/kg, ip. In kind it is functional. The note with it: route intraperitoneal. An outline of the steps:
as §1

For data set [21], the system named is Mus musculus. Description: Postural effect on caudectomized Swiss albino mouse assessed as latency to onset time of asymmetric postural effect at 41 mg/kg, ip. The class given is functional. The note with it: route intraperitoneal. The procedure, abridged: as §1
Data set [22] has as its system Mus musculus. Description: Toxicity in caudectomized Swiss albino mouse at 54.6 mg/kg, ip. In kind it is organism-based. Also on record: dose 54.6 mg/kg, route intraperitoneal. The note with it: in vivo.
Data set [23] has as its system Mus musculus. Description: Ratio of apomorphine ED50 to compound ED50 for reversal of reserpine-induced catalepsy in ip dosed Swiss albino (CD1) mouse. The class given is functional.
The subject of data set [24] is Mus musculus. The data set can be described thus: Postural effect on caudectomized Swiss albino mouse assessed as time duration of asymmetric posture at 27.3 mg/kg, ip. In kind it is functional. The note with it: route intraperitoneal. An outline of the steps: as §1
In data set [25] the test system is Mus musculus. Description: Postural effect on caudectomized Swiss albino mouse assessed as time duration of asymmetric posture at 50.8 mg/kg, ip. The class given is functional. The note with it: route intraperitoneal. An outline of the steps:
as §2

Data set [26] deals with Mus musculus. The data set can be described thus: Postural effect on caudectomized Swiss albino mouse assessed as latency to onset time of asymmetric postural effect at 25.4 mg/kg, ip. The class given is functional. The note with it: route intraperitoneal. The procedure, abridged: as §1
The subject of data set [27] is Mus musculus. The data set can be described thus: Postural effect on caudectomized Swiss albino mouse assessed as latency to onset time of asymmetric postural effect at 50.8 mg/kg, ip. The class given is functional. The note with it: route intraperitoneal. An outline of the steps:
as §1

The subject of data set [28] is Mus musculus. Description: Postural effect on caudectomized Swiss albino mouse assessed as time duration of asymmetric posture at 25.4 mg/kg, ip. The class given is functional. The note with it: route intraperitoneal. An outline of the steps: as §1

The structures appear in SMILES notation.

As to `Br.CCCN(CCC)C1CCc2cc(O)c(O)cc2C1` (stereo not drawn), the Time in the data set with Mus musculus [1] is on record as 2 min; with Mus musculus [3], 2.8 min; in the data set on Mus musculus [4], 17 min; with Mus musculus [5] it was 31.5 min. Further, in the data set with Mus musculus [2], the 50% effective dose (ED50) stood at 1.6 mg/kg.

Regarding `CCCCN(CC)CCc1ccc(O)c(O)c1.Cl`, the 50% effective dose (ED50) in the data set with Mus musculus [2] worked out at 34 mg/kg. Also, the Time with Mus musculus [6] came to 2.3 min; in the data set with Mus musculus [7], 5 min; in the data set on Mus musculus [8], 2.1 min; in the data set on Mus musculus [9] it was 2.5 min; in the data set with Mus musculus [10] it was 4.2 min; in the data set with Mus musculus [11] it was 19.4 min.

Consider `CCCN(CCc1ccccc1)CCc1ccc(O)c(O)c1.Cl`, for which, in the data set with Mus musculus [2], the ED50 worked out at 7.4 mg/kg. Further, the Time stood at 3.2 min in the data set with Mus musculus [12], 47.4 min in the data set on Mus musculus [13], 4.4 min in the data set on Mus musculus [14] and 19.8 min in the data set on Mus musculus [15].

For the compound `CCCN(CCc1ccc(O)c(O)c1)CCC1CCCCC1.Cl`, the Activity result in the data set on Mus musculus [16] is “Toxic”. Moreover, the median effective dose (ED50) in the data set with Mus musculus [2] turned out to be 18 mg/kg. Moreover, the Time in the data set with Mus musculus [17] came to 4.2 min; in the data set with Mus musculus [18] it was 14.1 min.

With `Br.CCCCN(CCC)C1CCc2cc(O)c(O)cc2C1` (stereo not drawn), the 50% effective dose (ED50) with Mus musculus [2] came out at 1.3 mg/kg. Also, the Time is on record as 2.8 min in the data set with Mus musculus [19], 31.5 min in the data set with Mus musculus [20], 2 min with Mus musculus [21] and 17 min in the data set on Mus musculus [24]. For the same compound, in the data set on Mus musculus [22], the Activity entry is on record as “Toxic”. Moreover, the “Ratio ED50” value in the data set with Mus musculus [23] was 10.

Take `CCCN(CCc1ccc(O)c(O)c1)CC(C)C.Cl`: the median effective dose (ED50) with Mus musculus [2] amounted to 7.4 mg/kg. The Time in the data set on Mus musculus [25] is given as 39 min; in the data set on Mus musculus [26] it was 2.8 min; in the data set on Mus musculus [27], 2.6 min; in the data set on Mus musculus [28] it was 18 min.
